Measured values from ChEMBL document CHEMBL6121061, “Metabolomics-Guided Discovery of Bipolarolides H-O, New Ophiobolin-Type Sesterterpenes with Antibacterial Activity from the Marine-Derived Fungus Uzbekistanica storfjordensis sp. nov” (2025).
Active and inactive are the calls of the source.

Columns and labels:
Streptococcus agalactiae [1] = assay: Antibacterial activity against Streptococcus agalactiae ATCC 12386 assessed as inhibition of bacterial growth at 100 uM by broth microdilution method; format: functional, organism-based
Procedure, shortened: (§1)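 Broth microdilution per EUCAST, run in duplicate, for two independent experiments. Pure compounds came from 10 mM stocks in 20% DMSO, diluted with water, and were tested at a final 100 μM for growth inhibition. Controls were gentamycin at 0.03–32 μg/mL (positive) and 0.25% DMSO with growth medium (negative).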

Enterococcus faecalis = assay: Antibacterial activity against Enterococcus faecalis ATCC 29122 assessed as inhibition of bacterial growth at 100 uM by broth microdilution method; format: functional, organism-based; procedure, shortened: as §1
Staphylococcus aureus = assay: Antibacterial activity against Staphylococcus aureus ATCC 25923 assessed as inhibition of bacterial growth at 100 uM by broth microdilution method; format: functional, organism-based; procedure, shortened: as §1
Escherichia coli = assay: Antibacterial activity against Escherichia coli ATCC 25922 assessed as inhibition of bacterial growth at 100 uM by broth microdilution method; format: functional, organism-based; procedure, shortened: as §1
Pseudomonas aeruginosa = assay: Antibacterial activity against Pseudomonas aeruginosa ATCC 27853 assessed as inhibition of bacterial growth at 100 uM by broth microdilution method; format: functional, organism-based; procedure, shortened: as §1
Streptococcus agalactiae [2] = assay: Antibacterial activity against Streptococcus agalactiae ATCC 12386 by broth microdilution method; format: functional
Procedure, shortened: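 MIC was found by EUCAST broth microdilution in duplicate over 12.5–125 μM, using compounds from 10 mM stocks in 20% DMSO diluted in water. OD600 was plotted as a concentration-effect curve, and MIC was taken as the concentration giving an OD600 of 0.05. Gentamycin at 0.03–32 μg/mL served as the positive control.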

Streptococcus agalactiae [3] = assay: Antibacterial activity against Streptococcus agalactiae ATCC 12386 assessed as inhibition of bacterial growth at 100 uM by broth microdilution method

CC(C)=CCC[C@H](C)[C@H]1CC[C@]2(C)C[C@H]3C4=C(CC[C@@H]12)C(=O)N(CCO)[C@@H]4C[C@@]3(C)O
64 µM: MIC (Streptococcus agalactiae [2])
inactive: Activity (Enterococcus faecalis) | Activity (Staphylococcus aureus) | Activity (Escherichia coli) | Activity (Pseudomonas aeruginosa)
active: Activity (Streptococcus agalactiae [1])

CC(CCC[C@H](C)[C@H]1CC[C@]2(C)C[C@H]3C4=C(CC[C@@H]12)C(=O)N(CCO)[C@@H]4C[C@@]3(C)O)COC=O (stereo partly specified)
active: Activity (Streptococcus agalactiae [1]) | Activity (Streptococcus agalactiae [3])
86 µM: MIC (Streptococcus agalactiae [2])
inactive: Activity (Enterococcus faecalis) | Activity (Staphylococcus aureus) | Activity (Escherichia coli) | Activity (Pseudomonas aeruginosa)

C/C(=C\CC[C@H](C)[C@H]1CC[C@]2(C)C[C@H]3C4=C(CC[C@@H]12)C(=O)N(CCO)[C@@H]4C[C@@]3(C)O)CO
inactive: Activity (Enterococcus faecalis) | Activity (Staphylococcus aureus) | Activity (Escherichia coli) | Activity (Pseudomonas aeruginosa) | Activity (Streptococcus agalactiae [2])

C/C(=C\CC[C@H](C)[C@H]1CC[C@]2(C)C[C@H]3C4=C(CC[C@@H]12)C(=O)N(CCO)[C@@H]4C[C@@]3(C)O)C(=O)O
inactive: Activity (Enterococcus faecalis) | Activity (Staphylococcus aureus) | Activity (Escherichia coli) | Activity (Pseudomonas aeruginosa) | Activity (Streptococcus agalactiae [2])

CC(C)=CCC[C@H](C)[C@H]1CC[C@]2(C)C[C@H]3[C@@H]4[C@H](CC[C@@H]12)C(=O)N1CCOC41C[C@@]3(C)O (stereo partly specified)
inactive: Activity (Enterococcus faecalis) | Activity (Staphylococcus aureus) | Activity (Escherichia coli) | Activity (Pseudomonas aeruginosa) | Activity (Streptococcus agalactiae [2])

CNC(C)[C@@H]1CC[C@@H](N)[C@@H](O[C@H]2[C@H](O)[C@@H](O[C@H]3OC[C@](C)(O)[C@H](NC)[C@H]3O)[C@H](N)C[C@@H]2N)O1.CN[C@@H]1[C@@H](O)[C@@H](O[C@@H]2[C@@H](O)[C@H](O[C@H]3O[C@H](C(C)N)CC[C@H]3N)[C@@H](N)C[C@H]2N)OC[C@]1(C)O.CN[C@@H]1[C@@H](O)[C@@H](O[C@@H]2[C@@H](O)[C@H](O[C@H]3O[C@H](CN)CC[C@H]3N)[C@@H](N)C[C@H]2N)OC[C@]1(C)O (stereo partly specified)
3 µM: MIC (Streptococcus agalactiae [2])

CC(CCC[C@H](C)[C@H]1CC[C@]2(C)C[C@H]3C4=C(CC[C@@H]12)C(=O)N(CCO)[C@@H]4C[C@@]3(C)O)C(=O)O (stereo partly specified)
inactive: Activity (Enterococcus faecalis) | Activity (Staphylococcus aureus) | Activity (Escherichia coli) | Activity (Pseudomonas aeruginosa) | Activity (Streptococcus agalactiae [2])

CC(CO)CCC[C@H](C)[C@H]1CC[C@]2(C)C[C@H]3C4=C(CC[C@@H]12)C(=O)N(CCO)[C@@H]4C[C@@]3(C)O (stereo partly specified)
inactive: Activity (Enterococcus faecalis) | Activity (Staphylococcus aureus) | Activity (Escherichia coli) | Activity (Pseudomonas aeruginosa) | Activity (Streptococcus agalactiae [2])

CC(C)=C/C=C\[C@H](C)[C@H]1CC[C@]2(C)C[C@H]3C4=C(CC[C@@H]12)C(=O)N(CCO)[C@@H]4C[C@@]3(C)O
66 µM: MIC (Streptococcus agalactiae [2])
inactive: Activity (Enterococcus faecalis) | Activity (Staphylococcus aureus) | Activity (Escherichia coli) | Activity (Pseudomonas aeruginosa)
active: Activity (Streptococcus agalactiae [1]) | Activity (Streptococcus agalactiae [3])
